Converted amounts (≈) assume the structure as drawn. The source made the active and inactive calls. The calls are words filed in the database; no cut-off is given here.
Legend:
Type in all cases: functional
[1] = test system: Candida albicans; test: Antimicrobial activity against Candida albicans
[2] = test system: Vibrio harveyi; test: Antimicrobial activity against Vibrio harveyi
In short: (§1)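 Overnight bacterial culture diluted 1000-fold into fresh medium the next day, then exposed to compound at five doses (100, 25, 6.25, 1.56, 0.39 μg/mL) in DMSO (final 1% v/v). DMSO-only and ampicillin no-growth controls were included. Incubated overnight at 37 °C in duplicate. Scored as % growth inhibition, averaged over two independent determinations, giving MIC50.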

[3] = test system: Staphylococcus aureus; test: Antimicrobial activity against Staphylococcus aureus; in short: as §1
[4] = test system: Mycolicibacterium smegmatis; test: Antimicrobial activity against Mycobacterium smegmatis
[5] = test system: Escherichia coli; test: Antimicrobial activity against Escherichia coli
[6] = test system: Mycolicibacterium smegmatis; test: Growth inhibition of Mycobacterium smegmatis at 25 ug/ml
[7] = test system: Candida albicans; test: Growth inhibition of Candida albicans at 100 ug/ml
[8] = test system: Mycolicibacterium smegmatis; test: Growth inhibition of Mycobacterium smegmatis at 100 ug/ml
[9] = test system: Candida albicans; test: Growth inhibition of Candida albicans at 25 ug/ml

SMILES: NS(=O)(=O)c1ccc(-n2cc(CO)nn2)cc1
- Activity [1]: inactive
- Activity [2]: inactive
- Activity [3]: inactive
- MIC50 [4]: > 100 µg/mL

SMILES: NS(=O)(=O)c1ccc(C(=O)O)cc1 [CARZENIDE]
- Activity [1]: inactive
- Activity [2]: inactive
- Activity [3]: inactive
- MIC50 [4]: > 100 µg/mL

SMILES: NS(=O)(=O)c1ccc(C(=O)NCc2cn(-c3ccc(S(N)(=O)=O)cc3)nn2)cc1
- Activity [1]: inactive
- Activity [2]: inactive
- Activity [3]: inactive
- MIC50 [4]: 100 µg/mL (≈ 229 µM)

SMILES: Nc1ccc(S(N)(=O)=O)cc1 [SULFANILAMIDE]
- Activity [1]: inactive
- Activity [2]: inactive
- Activity [3]: inactive
- MIC50 [4]: > 100 µg/mL

SMILES: C#CCOC(=O)c1ccc(S(N)(=O)=O)cc1
- Activity [1]: inactive
- Activity [2]: inactive
- Activity [3]: inactive
- MIC50 [4]: > 100 µg/mL

SMILES: C#CCNC(=O)c1ccc(S(N)(=O)=O)cc1
- Activity [1]: inactive
- Activity [2]: inactive
- Activity [3]: inactive
- MIC50 [4]: > 100 µg/mL

SMILES: CC1(C)S[C@@H]2[C@H](NC(=O)[C@H](N)c3ccccc3)C(=O)N2[C@H]1C(=O)O [AMPICILLIN]
- MIC50 [2]: 500 µg/mL (≈ 1430 µM)
- MIC50 [3]: 500 µg/mL (≈ 1430 µM)
- MIC50 [5]: 500 µg/mL (≈ 1430 µM)

SMILES: [N-]=[N+]=Nc1ccc(S(N)(=O)=O)cc1
- Activity [1]: inactive
- Activity [2]: inactive
- Activity [3]: inactive

SMILES: NS(=O)(=O)c1ccc(C(=O)OCc2cn(-c3ccc(S(N)(=O)=O)cc3)nn2)cc1
- MIC50 [1]: 100 µg/mL (≈ 229 µM)
- inhibition at 25 µg/mL [6]: 68%
- inhibition at 100 µg/mL [7]: 49%
- Activity [2]: inactive
- inhibition at 100 µg/mL [8]: 92%
- Activity [3]: inactive
- MIC50 [4]: < 25 µg/mL
- inhibition at 25 µg/mL [9]: 36%

SMILES: CN[C@@H]1[C@H](O[C@H]2[C@H](O[C@H]3[C@H](O)[C@@H](O)[C@H](N=C(N)N)[C@@H](O)[C@@H]3N=C(N)N)O[C@@H](C)[C@]2(O)C=O)O[C@@H](CO)[C@H](O)[C@H]1O [STREPTOMYCIN]
- MIC50 [4]: 500 µg/mL (≈ 860 µM)

Source: ChEMBL document CHEMBL1139119, “Anti-mycobacterial activity of a bis-sulfonamide” (2007)
